Screening results from PubChem BioAssay.
An excerpt weighted towards active compounds, which were near 0.57% of everything screened.
p-CIP stab down – compounds decreasing mouse p/CIP protein stability. AID 1984. Q05BA5. F442A p/CIP-EGFP cells, EGFP fluorescence, 16 h. decrease of EGFP signal, % at 10 µM. hit rate 0.01% among 290,000;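 active = EGFP signal decrease of at least 30% at 10 µM or well 3 SD below plate mean, unless failing retest; inactive = the rest, including hits failing retest or dose response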
Arr AP2 block – blocks beta-arrestin peptide binding to AP2 adaptin; FITC-arrestin peptide / GST-AP2 beads, flow cytometry; AP2 beta2 appendage carries R879A mutation; inhibition, % at 10 µM; hit rate 0.31% among 340,000;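 active = inhibition above a set limit, near 3 SD of compounds lacking own fluorescence, cut at about 54% in these data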;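 note: plate controls were DMSO wells for no effect and 5 µM unlabelled arrestin peptide for full effect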
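System: GST-AP2 R879A bound to glutathione beads, E. coli-expressed. Also added: 50 nM FITC-arrestin peptide. Schedule: compound with beads 12 min RT, then probe 1 h RT. Signal: bead flow cytometry, FITC channel. Read-out basis: percent response.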
VLA-4 inh – inhibition in a human VLA-4 binding assay; inhibition, % (about 7 µM as worked out from the volumes in the protocol); hit rate 0.2% among 330,000; VLA-4 expressing cells, ligand binding flow cytometry; AID 2557; in the data active = inhibition above about 50%
JMJD2C inh – inhibitors of human GASC-1 (JMJD2C) demethylase. hit rate 0.069% among 330,000. inhibition, % at 2.35 µM. GST-JMJD2C(1-420) H3K9me3 demethylation, DELFIA europium;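 active = more than half of a compound's replicate wells show inhibition beyond 50%, single wells judged on their own value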;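 note: signal counts dimethyl H3K9 product captured on neutravidin plate; 0% = median of DMSO wells and 100% = 0.3 times that DMSO median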
Target sequence (Q9H3R0 1-420 limits assumed): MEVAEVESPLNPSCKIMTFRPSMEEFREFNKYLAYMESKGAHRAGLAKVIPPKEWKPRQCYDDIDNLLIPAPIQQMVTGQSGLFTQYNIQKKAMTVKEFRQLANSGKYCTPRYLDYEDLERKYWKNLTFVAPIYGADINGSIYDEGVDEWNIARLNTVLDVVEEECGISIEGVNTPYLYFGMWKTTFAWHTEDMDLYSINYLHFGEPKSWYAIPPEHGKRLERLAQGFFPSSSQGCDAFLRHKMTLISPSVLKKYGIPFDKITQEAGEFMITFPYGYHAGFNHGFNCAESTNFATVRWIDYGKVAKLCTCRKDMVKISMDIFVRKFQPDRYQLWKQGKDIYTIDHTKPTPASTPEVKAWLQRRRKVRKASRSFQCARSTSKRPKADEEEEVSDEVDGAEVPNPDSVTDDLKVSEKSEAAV
VLA-4 allo CP – human VLA-4 allosteric modulation in cherry picked compounds; shares compounds with VLA-4 inh; U937 cells, HUTS-21 LIBS mAb binding, flow cytometry; LDV ligand present at threefold Kd; inhibition, % at 6.7 µM; hit rate 2% among 1,300; AID 2813; in the data active = inhibition above about 40%;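 note: 0% = ligand without compound and 100% = no ligand background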
The depositor's hits bear a star; i = inactive; ? = inconclusive; . = no result shown.

SMILES	p-CIP stab down	Arr AP2 block	VLA-4 inh	JMJD2C inh	VLA-4 allo CP
COC(=O)c1ccc(NC(=O)CN(c2ccc(C)cc2)S(=O)(=O)c2c(C)nn(C)c2C)cc1	-17.2	2.5	4.5	-0.5	4.4
Cn1nnnc1SCC(=O)N1CCN(S(=O)(=O)c2ccccc2)CC1	0.8	5.1	50.6*	3.0	5.3
CCC(=O)c1cn(CC(=O)Nc2ccc(C)cc2C)c2ccccc12	-2.6	-5.4	-1.1	-4.2	0.0
Cn1nc(-c2ccccc2)c(CO)c1Oc1ccc(F)cc1	-4.2	40.8	1.1	0.0	.
O=C(CSc1nnc(-c2ccc(Cl)cc2)n1Cc1ccco1)NCc1ccc2c(c1)OCO2	-6.9	-1.3	89.4*	1.5	0.0
COC(=O)c1ccc(NC(=O)N2CCCC(C(=O)c3ccccc3OC)C2)cc1 (stereo not drawn)	-21.7	18.0	-3.9	-4.6	.
Cc1cccc(N2CC(C(=O)Nc3nc4ccc(S(C)(=O)=O)cc4s3)CC2=O)c1C (stereo not drawn)	-2.3	13.5	-9.8	16.7	.
O=C(c1ccc([N+](=O)[O-])cc1)N1CCN(C(=O)c2ccco2)CC1	-12.0	2.3	10.9	5.4	.
CC1=CC(c2ccccc2)=Nc2ccc(C)cc2N1	-11.7	0.7	66.3*	4.9	0.0
Nc1ccn([C@@H]2O[C@H](CO)[C@@H](O)[C@@H]2O)c(=O)n1	-12.2	-0.2	53.3*	2.6	8.4
CN1C2=CC=CC=CC2=[N+](C)C12C([N+](=O)[O-])=CC(=[N+]([O-])[O-])C=C2[N+](=O)[O-] (stereo not drawn)	-19.3	-9.7	15.7	-12.4	.
Cc1ccc2c(c1)N(CC(=O)NCCCc1ccccc1)C(=O)c1cccnc1O2	-0.7	5.3	-12.8	-26.2	.
COc1ccc(-c2cc(C(=O)N3CCN(c4ccccn4)CC3)c3ccccc3n2)cc1	-10.2	13.9	1.2	1.8	.
CCN(CC)S(=O)(=O)c1ccc2c(c1)nc(CCC(=O)O)n2CC	-2.6	18.2	8.8	13.4	.
Cc1c(Cl)cccc1NC(=O)Nc1cccnc1	1.5	-11.3	-1.0	-7.2	.
Cc1ccc(-c2nnc3ccc(SC(C)C(=O)O)nn23)cc1 (stereo not drawn)	-11.3	4.0	-11.8	-3.9	-0.6
Cc1ccc(C)c(N/C(N)=N/c2nc(C)cc(C)n2)c1	-3.4	26.3	53.9*	-3.3	3.5
COC(=O)[C@]1(Cc2ccccc2)N[C@H](CN(C)C(=O)COc2ccccc2)[C@@H]2C(=O)N(Cc3ccccc3)C(=O)[C@@H]21	.	6.3	24.8	2.1	.
CN(C)c1ccc(C=NNc2nc3c([nH]2)c(=O)n(C)c(=O)n3C)cc1	.	17.3	.	.	.
CCOc1ccc(S(=O)(=O)n2nc(C)c(S(=O)(=O)N3CCOCC3)c2C)cc1	-1.8	-3.1	100.0*	5.6	-2.1
CC(C)(C)c1ccc(C(=O)Oc2ccc3c(c2)OCC3=O)cc1	-5.1	-6.7	3.7	-20.9	.
COc1cccc(-c2sc3ccc(OC)cc3c2-c2ccc(OCCN3CCCC3)cc2)c1	.	-1.1	.	.	11.8
COc1ccc(Cl)cc1NC(=O)CN(C)C(=O)C12CC3CC(CC(Cl)(C3)C1)C2	1.8	35.9	10.7	-6.3	.
Cc1ccc2c(c1)c(C1=NC(=S)NC1=O)c(O)n2C	11.5	-13.9	0.9	17.2	.
Cc1ccc(NC(=O)c2cc(S(=O)(=O)N(C)C)ccc2N2CCCC2)cc1S(=O)(=O)N(C)C	.	5.7	2.1	-0.1	.
SMILES	p-CIP stab down	Arr AP2 block	VLA-4 inh	JMJD2C inh	VLA-4 allo CP
O=C(O)C1(O)C[C@H](O)C(O)[C@@H](O)C1 (stereo partly drawn)	.	5.4	50.4*	.	1.3
COc1cccc(-c2sc3ccccc3c2-c2ccc(OCCN3CCCCC3)cc2)c1	.	-1.4	44.6	1.3	19.7
Cc1cccc2c(CCNC(=O)c3ccc([N+](=O)[O-])cc3)c[nH]c12	5.8	-0.1	68.1*	-2.7	17.6
O=C(O)c1cc([N+](=O)[O-])c(Sc2nc3ccccc3[nH]2)c([N+](=O)[O-])c1	1.4	-4.6	9.2	9.4	.
CCOC(=O)N1CCN(C(=O)CN(C)S(=O)(=O)c2ccc3c(c2)C(C)(C)C(=O)N3C)CC1	-7.5	23.7	-10.6	3.1	-0.9
O=C(COC(=O)c1ccccc1Br)Nc1ccc(F)cc1	-7.2	-2.3	11.3	-11.8	5.3
COc1ccc(OC)c(S(=O)(=O)NCC(c2ccco2)S(=O)(=O)c2ccccc2)c1 (stereo not drawn)	.	48.6	76.2*	-11.3	0.0
Cc1ccc2c(c1)N(CC(=O)NCC(C)c1ccccc1)C(=O)c1cccnc1O2 (stereo not drawn)	-1.7	8.7	53.4*	-0.2	2.6
CSc1ccc(CN(C)C(=O)C23CC4CC(CC(Cl)(C4)C2)C3)cc1	-11.5	27.5	64.1*	1.7	-6.7
COc1ccc(C(=O)NC(C)(C)C)cc1S(=O)(=O)N1CCCC1	-7.2	29.4	12.8	-6.8	.
COc1cccc(C(=O)O/N=C(\N)c2ccc(C)cc2)c1	-1.9	44.9	42.0	4.4	-22.4
CCOC(=O)N1CCN(C(=O)CN(C)S(=O)(=O)c2ccc(F)cc2)CC1	-2.9	-4.6	4.5	-6.8	.
Cc1cc(C(=O)N2CCN(c3ccccn3)CC2)no1	-5.5	5.9	3.2	i	.
Cc1ccc(S(=O)(=O)NCC(c2ccco2)S(=O)(=O)c2ccccc2)cc1 (stereo not drawn)	.	-3.7	-16.7	-15.2	.
CN(C)CCNC(=O)C(=O)NCC1OCCN1S(=O)(=O)c1ccc([N+](=O)[O-])cc1 (stereo not drawn)	-17.1	1.7	16.8	-4.3	.
CCOC(=O)c1nnn(-c2nonc2N)c1-c1ccc(Br)cc1	6.6	39.5	0.3	-1.4	.
COc1cccc(C(=O)OCCN2CCCCC2)c1	-5.1	2.6	19.4	7.2	.
c1ccc(COc2ccc(OCCN3CCCCC3)cc2)cc1	-26.7	7.1	4.0	2.9	.
Cc1ccccc1-n1c(SCC(=O)N2CCN(c3ccccc3)CC2)nnc1-c1ccncc1	0.2	-7.0	50.4*	20.0	2.6
Cc1cc(Cl)ccc1Oc1ccccc1C(=O)CC#N	2.7	10.0	41.4	-7.4	-15.1
CCc1onc(C)c1C(=O)O	5.5	-4.4	10.1	-4.9	.
O=C(CCc1ccc(S(=O)(=O)N2CCOCC2)cc1)Nc1ccccc1F	.	7.1	56.2*	-4.6	2.0
COc1ccc(OC)c(-c2cc(C(=O)N3CCN(c4ncccn4)CC3)c3ccccc3n2)c1	-6.5	15.9	94.8*	5.3	-0.9
CCN(c1ccccc1)S(=O)(=O)c1ccc(C(=O)Nc2ccccn2)cc1	.	32.0	-5.3	?	.
Nc1nc(CN2CCN(c3ccccc3F)CC2)nc(Nc2ccccc2)n1	-6.5	12.9	76.5*	3.8	-0.2
SMILES	p-CIP stab down	Arr AP2 block	VLA-4 inh	JMJD2C inh	VLA-4 allo CP
COc1ccc(Cc2nc3ccc(S(N)(=O)=O)cc3[nH]2)cc1OC	-8.2	.	102.2*	-3.2	-1.1
NS(=O)(=O)c1ccc(NC(=O)Nc2ccccc2)cc1	5.2	-19.9	2.6	6.8	-0.8
O=C(CN(c1cccc(C(F)(F)F)c1)S(=O)(=O)c1ccc(Cl)c([N+](=O)[O-])c1)NCc1ccccc1	2.6	21.9	12.3	-1.1	.
Cc1ccc(NC(=O)CN(c2ccc(C)cc2)S(=O)(=O)c2cccc3nonc23)cc1	-6.0	-8.8	26.9	-8.5	0.0
Cc1ccccc1NC(=O)c1ccc2nc(N3CCOCC3)sc2c1	-2.9	-8.8	17.8	14.6	8.4
C=CCn1c(SCC(=O)Nc2cccc(C(=O)OC)c2)nnc1C(C)NC(=O)c1cccs1 (stereo not drawn)	-1.7	18.6	35.7	-14.2	.
